Measurements as given in ChEMBL document CHEMBL1145995, “Tricyclic benzimidazoles as potent poly(ADP-ribose) polymerase-1 inhibitors” (J Med Chem, 2003).
pKi: −log10 of the molar value. Blank lines part the entries; values can stand above or below the molecule they belong to.

Key:
[1] = molecular target: T1, Poly [ADP-ribose] polymerase 1 (Homo sapiens, UniProt P09874); test: Inhibitory activity against human full length Poly (ADP-ribose) polymerase 1 at 100 uM
Procedure, shortened: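 Human full-length PARP-1 enzyme assay. Tested at a single concentration of 100 μM, reported as percent inhibition instead of a Ki value.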

A549 [2] = test: Enhancement factor of 200 uM temozolomide by 0.4 uM PARP inhibitor in A549 cells
A549 [3] = test: Concentration that gives 50% growth inhibition (topotecan alone/ (topotecan + 0.4 uM of compound)) in A549 cells; type: functional, Homo sapiens
Procedure, shortened: (§1)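 A549 cells exposed to temozolomide (TM) or topotecan (TP), each with or without 0.4 μM PARP inhibitor. […] PF50 = GI50 of cytotoxic agent alone ÷ GI50 with inhibitor. Values are the average of two independent experiments.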

LoVo [4] = test: Concentration that gives 50% growth inhibition in LoVo cells, activity expressed as GI50; type: functional; conditions: Homo sapiens
LoVo [5] = test: Potentiation of temozolomide in LoVo cells by 0.40 uM compound (TM); type: functional, Homo sapiens
A549 [6] = test: Concentration that gives 50% growth inhibition (temozolomide alone/ (temozolomide + 0.4 uM of compound)) in A549 cells; type: functional, Homo sapiens; procedure, shortened: as §1
LoVo [7] = test: Potentiation of topotecan in LoVo cells, by 0.40 uM compound (TP); type: functional, Homo sapiens
A549 [8] = test: Effect on NAD+ depletion (% remaining versus vehicle control) in presence of MNNG (25 uM) at 0.4 uM compound concentration in A549 cells; type: functional, Homo sapiens
Procedure, shortened: (§2)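 A549 cells treated with vehicle, with 25 μM MNNG (subtoxic DNA alkylation), or with 25 μM MNNG plus inhibitor at 0.006–11 μM. Cellular NAD+ measured by an enzyme recycling method and expressed as % remaining relative to vehicle-treated cells without DNA damage.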

A549 [9] = test: Concentration that gives 50% growth inhibition in A549 cells, activity expressed as PF50 (TP) at 0.03 uM; type: functional, Homo sapiens
Procedure, shortened: (§3)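 A549 cells given topotecan alone or together with the PARP inhibitor at the listed concentration. PF50 (TP) = GI50 of topotecan alone ÷ GI50 of topotecan with inhibitor.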

A549 [10] = test: Percent ADP-ribose polymer formation in presence of MNNG (25 uM) at 0..006 uM compound concentration in A549 cells; type: functional, Homo sapiens
Procedure, shortened: (§4)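 A549 cells treated with vehicle, with 25 μM MNNG, or with 25 μM MNNG plus inhibitor at 0.006–11 μM. ADP-ribose polymer quantified by HPLC and expressed as % of the polymer formed with 25 μM MNNG alone.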

A549 [11] = test: Percent ADP-ribose polymer formation in presence of MNNG (25 uM) at 0..4 uM compound concentration in A549 cells; type: functional, Homo sapiens; procedure, shortened: as §4
A549 [12] = test: Percent ADP-ribose polymer formation in presence of MNNG (25 uM) at 11 uM compound concentration in A549 cells; type: functional, Homo sapiens; procedure, shortened: as §4
A549 [13] = test: Percent ADP-ribose polymer formation in presence of MNNG (25 uM) at 0..15 uM compound concentration in A549 cells; type: functional, Homo sapiens; procedure, shortened: as §4
A549 [14] = test: Effect on NAD+ depletion (% remaining versus vehicle control) in presence of MNNG (25 uM) at 0.15 uM compound concentration in A549 cells; type: functional, Homo sapiens; procedure, shortened: as §2
LoVo [15] = test: Potentiation of topotecan in LoVo cells by 0.40 uM compound (TP); type: functional, Homo sapiens
A549 [16] = test: Concentration that gives 50% growth inhibition in A549 cells, activity expressed as PF50 (TP) at 0.15 uM; type: functional, Homo sapiens; procedure, shortened: as §3
A549 [17] = test: Concentration that gives 50% growth inhibition in A549 cells, activity expressed as PF50 (TP) at 0.4 uM; type: functional, Homo sapiens; procedure, shortened: as §3
A549 [18] = test: Effect on NAD+ depletion (% remaining versus vehicle control) in presence of MNNG (25 uM) at 0.006 uM compound concentration in A549 cells; type: functional, Homo sapiens; procedure, shortened: as §2
A549 [19] = test: Effect on NAD+ depletion (% remaining versus vehicle control) in presence of MNNG (25 uM) at 0.03 uM compound concentration in A549 cells; type: functional, Homo sapiens; procedure, shortened: as §2
A549 [20] = test: Effect on NAD+ depletion (% remaining versus vehicle control) in presence of MNNG (25 uM) at 11 uM compound concentration in A549 cells; type: functional, Homo sapiens; procedure, shortened: as §2
A549 [21] = test: Percent ADP-ribose polymer formation in presence of MNNG (25 uM) at 0..03 uM compound concentration in A549 cells; type: functional, Homo sapiens; procedure, shortened: as §4
A549 [22] = test: Concentration that gives 50% growth inhibition in A549 cells, activity expressed as PF50 (TP) at 0.006 uM; type: functional, Homo sapiens; procedure, shortened: as §3
[23] = molecular target: T1, Poly [ADP-ribose] polymerase 1; test: Inhibitory activity against human full length Poly (ADP-ribose) polymerase 1
A549 [24] = test: Concentration that gives 50% growth inhibition in A549 cells, activity expressed as PF50 (TM); type: functional, Homo sapiens; procedure, shortened: as §1

T1 sequence (P09874 whole entry): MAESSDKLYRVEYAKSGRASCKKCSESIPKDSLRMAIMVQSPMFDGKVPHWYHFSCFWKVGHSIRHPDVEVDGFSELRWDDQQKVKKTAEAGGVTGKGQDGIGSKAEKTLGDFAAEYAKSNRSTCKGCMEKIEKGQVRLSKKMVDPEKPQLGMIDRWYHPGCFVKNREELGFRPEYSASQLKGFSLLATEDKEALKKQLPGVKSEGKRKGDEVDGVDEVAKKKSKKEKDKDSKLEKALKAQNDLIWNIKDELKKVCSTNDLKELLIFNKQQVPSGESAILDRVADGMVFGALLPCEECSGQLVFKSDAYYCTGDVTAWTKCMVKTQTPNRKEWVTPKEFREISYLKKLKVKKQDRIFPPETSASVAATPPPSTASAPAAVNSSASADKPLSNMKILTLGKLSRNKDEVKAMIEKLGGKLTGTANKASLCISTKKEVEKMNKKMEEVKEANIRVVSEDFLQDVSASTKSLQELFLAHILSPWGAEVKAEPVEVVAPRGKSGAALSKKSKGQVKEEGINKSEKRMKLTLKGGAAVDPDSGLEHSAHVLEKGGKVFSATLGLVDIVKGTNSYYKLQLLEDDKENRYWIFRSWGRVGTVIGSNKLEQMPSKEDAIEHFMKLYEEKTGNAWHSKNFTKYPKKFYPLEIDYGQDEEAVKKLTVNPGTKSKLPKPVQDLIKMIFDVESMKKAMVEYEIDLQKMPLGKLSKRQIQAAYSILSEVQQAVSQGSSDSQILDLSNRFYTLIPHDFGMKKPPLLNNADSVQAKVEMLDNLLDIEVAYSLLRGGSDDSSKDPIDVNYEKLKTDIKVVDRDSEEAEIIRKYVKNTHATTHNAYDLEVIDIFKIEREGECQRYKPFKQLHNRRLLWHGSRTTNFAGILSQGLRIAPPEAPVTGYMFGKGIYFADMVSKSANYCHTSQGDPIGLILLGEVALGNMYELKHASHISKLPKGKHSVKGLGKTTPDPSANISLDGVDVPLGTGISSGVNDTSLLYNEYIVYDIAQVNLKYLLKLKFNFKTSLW

Compound: CN1CCn2c(-c3cccc4ccccc34)nc3cccc(c32)C1=O
inhibition [1]: 40% | EF200 (A549 [2]): 1.1

Compound: O=C1NCCn2c(-c3cccc(C(F)(F)F)c3)nc3cccc1c32
PF50 (A549 [3]): 1.7

Compound: O=C1NCCn2c(-c3ccc(CO)cc3)nc3cccc1c32
EF200 (A549 [2]): 1.5

GI50 (LoVo [4]): 7.9 µM
Compound: O=C1NCCn2c(-c3ccc(Cl)cc3)nc3cccc1c32
PF50 (LoVo [5]): 2.1 | PF50 (A549 [6]): 1.5 | PF50 (A549 [3]): 2 | PF50 (LoVo [7]): 1.5

Compound: O=C1NCCn2c(-c3ccccc3)nc3cccc1c32
PF50 (A549 [3]): 1.5

GI50 (LoVo [4]): 11.2 µM
Compound: CN(C)Cc1ccc(-c2nc3cccc4c3n2CCNC4=O)cc1
Remaining (A549 [8]): 88% | PF50 (A549 [9]): 1.9 | Formation (A549 [10]): 85% | Formation (A549 [11]): 13% | Formation (A549 [12]): 5.5% | Formation (A549 [13]): 20% | Remaining (A549 [14]): 85% | PF50 (LoVo [15]): 1.7 | PF50 (A549 [16]): 2.1 | PF50 (A549 [17]): 2.3 | PF50 (LoVo [5]): 5.4 | PF50 (A549 [6]): 2.2 | PF50 (A549 [3]): 2 | Remaining (A549 [18]): 65% | Remaining (A549 [19]): 75% | Remaining (A549 [20]): 99% | Formation (A549 [21]): 38% | PF50 (A549 [22]): 1.6

GI50 (LoVo [4]): > 50 µM
Compound: CN(C)Cc1cccc(-c2nc3cccc4c3n2CCNC4=O)c1
PF50 (LoVo [5]): 2 | PF50 (A549 [6]): 1.4 | PF50 (A549 [3]): 1.8 | PF50 (LoVo [7]): 1.5

pKi [23]: 7.35
Compound: Cc1nc2cccc3c2n1CCNC3=O
PF50 (A549 [24]): 1.1 | PF50 (A549 [3]): 1.2

Compound: O=C1NCCn2c(-c3ccccc3Cl)nc3cccc1c32
PF50 (A549 [3]): 1.3

Compound: O=C1NCCn2c(-c3cccc(CO)c3)nc3cccc1c32
EF200 (A549 [2]): 1.2

Compound: O=C1NCCn2c(-c3cccc4ccccc34)nc3cccc1c32
PF50 (A549 [3]): 1.4
